This is an account of results in ChEMBL document CHEMBL1138465, “N-aryl-oxazolidin-2-imine muscle selective androgen receptor modulators enhance potency through pharmacophore reorientation” (J Med Chem, 2009).

The nature of data set [1]: Aqueous solubility of the compound. The class given is physicochemical.
The target of data set [2] is T1, Androgen receptor (Rattus norvegicus, UniProt P15207).
T1 sequence (P15207 whole entry): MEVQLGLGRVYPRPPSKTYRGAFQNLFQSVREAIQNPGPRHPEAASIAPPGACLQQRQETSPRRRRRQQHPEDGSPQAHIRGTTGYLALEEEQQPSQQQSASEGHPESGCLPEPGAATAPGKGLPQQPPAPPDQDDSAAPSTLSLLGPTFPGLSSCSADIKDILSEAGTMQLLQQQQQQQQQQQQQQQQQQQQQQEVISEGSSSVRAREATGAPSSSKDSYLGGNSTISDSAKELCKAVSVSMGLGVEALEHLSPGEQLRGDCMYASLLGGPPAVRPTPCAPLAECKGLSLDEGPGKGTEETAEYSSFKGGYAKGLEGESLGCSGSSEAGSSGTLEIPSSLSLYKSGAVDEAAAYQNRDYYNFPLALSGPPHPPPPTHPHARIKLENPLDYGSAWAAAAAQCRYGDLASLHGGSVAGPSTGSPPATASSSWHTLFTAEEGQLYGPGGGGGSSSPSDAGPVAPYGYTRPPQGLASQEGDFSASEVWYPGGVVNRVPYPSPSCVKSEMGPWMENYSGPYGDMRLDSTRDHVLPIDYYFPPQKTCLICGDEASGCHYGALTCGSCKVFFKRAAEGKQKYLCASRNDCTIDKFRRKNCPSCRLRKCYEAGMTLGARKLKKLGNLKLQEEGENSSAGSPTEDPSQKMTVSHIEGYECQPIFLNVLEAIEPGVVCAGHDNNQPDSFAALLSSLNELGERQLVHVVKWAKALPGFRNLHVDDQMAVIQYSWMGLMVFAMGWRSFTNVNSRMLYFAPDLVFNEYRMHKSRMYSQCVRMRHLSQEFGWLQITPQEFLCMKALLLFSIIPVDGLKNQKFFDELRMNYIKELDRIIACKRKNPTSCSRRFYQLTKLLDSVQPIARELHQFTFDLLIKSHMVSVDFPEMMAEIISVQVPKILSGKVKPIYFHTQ
The experiment in a line: Agonist activity at rat androgen receptor expressed in mouse skeletal muscle C2C12 cells assessed as transcriptional activation after 24 hrs by androgen-specific response element driven luciferase reporter gene assay. The data set is classed as functional, cell-based.

Data set [3] addresses T2, Androgen receptor (Homo sapiens, UniProt P10275).
T2 sequence (P10275 whole entry): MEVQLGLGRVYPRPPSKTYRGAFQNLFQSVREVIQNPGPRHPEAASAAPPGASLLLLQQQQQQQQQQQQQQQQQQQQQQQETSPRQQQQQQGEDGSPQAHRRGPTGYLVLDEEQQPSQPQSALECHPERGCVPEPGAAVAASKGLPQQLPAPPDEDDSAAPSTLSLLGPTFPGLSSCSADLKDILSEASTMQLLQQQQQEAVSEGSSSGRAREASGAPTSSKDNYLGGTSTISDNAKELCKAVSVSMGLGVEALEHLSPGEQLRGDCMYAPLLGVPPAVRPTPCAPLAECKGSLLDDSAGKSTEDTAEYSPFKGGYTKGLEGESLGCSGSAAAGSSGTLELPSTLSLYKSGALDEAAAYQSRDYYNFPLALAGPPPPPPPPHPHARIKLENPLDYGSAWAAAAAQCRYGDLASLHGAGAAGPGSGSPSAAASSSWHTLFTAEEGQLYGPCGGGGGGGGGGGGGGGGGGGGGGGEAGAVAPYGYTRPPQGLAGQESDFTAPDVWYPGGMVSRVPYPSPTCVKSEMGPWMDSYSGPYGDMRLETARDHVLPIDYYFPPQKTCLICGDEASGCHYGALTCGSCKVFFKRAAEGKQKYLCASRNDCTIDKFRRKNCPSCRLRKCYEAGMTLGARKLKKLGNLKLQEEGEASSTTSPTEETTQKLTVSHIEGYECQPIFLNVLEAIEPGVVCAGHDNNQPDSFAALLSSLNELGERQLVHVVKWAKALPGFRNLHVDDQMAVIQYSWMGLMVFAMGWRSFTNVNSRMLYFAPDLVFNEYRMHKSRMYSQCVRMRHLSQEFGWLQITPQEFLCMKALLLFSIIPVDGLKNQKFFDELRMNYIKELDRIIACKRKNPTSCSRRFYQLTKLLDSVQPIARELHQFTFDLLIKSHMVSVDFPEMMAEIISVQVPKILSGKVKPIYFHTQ
The experiment in a line: Displacement of [3H[DHT from androgen receptor endogenously expressed in human MDA-MB-453 cells. The class given is cell-based.

In data set [4] the test system is Rattus norvegicus. Description: Anabolic activity in castrated male Harlan Sprague-Dawley rat assessed as intact growth of Levator ani muscle at 0.3 mg/kg, po after 14 days. The data set is classed as functional.
Data set [5] concerns Rattus norvegicus. The experiment in a line: Anabolic activity in castrated male Harlan Sprague-Dawley rat assessed as intact growth of Levator ani muscle at 0.03 mg/kg, po after 14 days. The class given is functional.
Data set [6] can be described thus: Chemical stability in 0.1N HCl assessed as drug remaining after 24 hrs. The class given is physicochemical. The following applies: read-out: Stability. Summed up: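 Compound held in solution in 0.1 N HCl at 37 °C for 24 h, used as a model of gut pH; the percentage of intact compound remaining at 24 h was the read-out.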
The test system of data set [7] is Rattus norvegicus. Description: Anabolic activity in castrated male Harlan Sprague-Dawley rat assessed as intact growth of Levator ani muscle at 0.01 mg/kg, po after 14 days. The class given is functional.
A short description of data set [8]: AUC in rat at 5 mg/kg, po. The data set is classed as ADME, organism-based. On the set-up: dose 5 mg/kg, route oral. The note with it: plasma.
For data set [9], the system named is Rattus norvegicus. The experiment in a line: Anabolic activity in castrated male Harlan Sprague-Dawley rat assessed as intact growth of prostate at 0.001 mg/kg, po after 14 days. The data set is classed as functional, Prostate gland.
Data set [10] deals with Rattus norvegicus. Description: Anabolic activity in castrated male Harlan Sprague-Dawley rat assessed as intact growth of prostate at 0.00001 mg/kg, po after 14 days. The following applies: dose 1e-05 mg/kg. The class given is functional, Prostate gland.
The subject of data set [11] is Rattus norvegicus. The experiment in a line: Anabolic activity in sc dosed castrated male Harlan Sprague-Dawley rat assessed as intact growth of Levator ani muscle after 14 days. The class given is functional. The note with it: 336 h.
For data set [12], the system named is Rattus norvegicus. The experiment in a line: Anabolic activity in castrated male Harlan Sprague-Dawley rat assessed as intact growth of prostate at 0.0001 mg/kg, po after 14 days. The data set is classed as functional, Prostate gland.
Data set [13] deals with Rattus norvegicus. Description: Anabolic activity in sc dosed castrated male Harlan Sprague-Dawley rat assessed as intact growth of prostate after 14 days. The class given is functional. The following applies: Prostate gland, 336 h.
The subject of data set [14] is Rattus norvegicus. The experiment in a line: Anabolic activity in castrated male Harlan Sprague-Dawley rat assessed as intact growth of prostate at 0.3 mg/kg, po after 14 days. The data set is classed as functional, Prostate gland.
The test system of data set [15] is Rattus norvegicus. Description: Anabolic activity in castrated male Harlan Sprague-Dawley rat assessed as intact growth of Levator ani muscle at 0.001 mg/kg, po after 14 days. The class given is functional.
Data set [16] has as its system Rattus norvegicus. Description: Anabolic activity in castrated male Harlan Sprague-Dawley rat assessed as intact growth of prostate at 0.1 mg/kg, po after 14 days. The data set is classed as functional, Prostate gland.
The subject of data set [17] is Rattus norvegicus. The experiment in a line: Anabolic activity in castrated male Harlan Sprague-Dawley rat assessed as intact growth of Levator ani muscle at 0.00001 mg/kg, po after 14 days. The note with it: dose 1e-05 mg/kg. The class given is functional.
Data set [18] deals with Rattus norvegicus. Description: Anabolic activity in po dosed castrated male Harlan Sprague-Dawley rat assessed as intact growth of prostate after 14 days. The data set is classed as functional. The note with it: Prostate gland, 336 h.
Data set [19] deals with Rattus norvegicus. Description: Anabolic activity in po dosed castrated male Harlan Sprague-Dawley rat assessed as intact growth of Levator ani muscle after 14 days. The note with it: 336 h. The data set is classed as functional.
The subject of data set [20] is Rattus norvegicus. The experiment in a line: Anabolic activity in castrated male Harlan Sprague-Dawley rat assessed as intact growth of Levator ani muscle at 0.1 mg/kg, po after 14 days. The data set is classed as functional.
The test system of data set [21] is Rattus norvegicus. Description: Anabolic activity in castrated male Harlan Sprague-Dawley rat assessed as intact growth of Levator ani muscle at 0.0001 mg/kg, po after 14 days. The class given is functional.
Data set [22] has as its system Rattus norvegicus. Description: Anabolic activity in castrated male Harlan Sprague-Dawley rat assessed as intact growth of prostate at 0.01 mg/kg, po after 14 days. The data set is classed as functional, Prostate gland.
In data set [23] the test system is Rattus norvegicus. The experiment in a line: Anabolic activity in castrated male Harlan Sprague-Dawley rat assessed as intact growth of prostate at 0.03 mg/kg, po after 14 days. The class given is functional, Prostate gland.
The target in data set [24] is T1, Androgen receptor. Description: Intrinsic activity at rat androgen receptor expressed in mouse skeletal muscle C2C12 cells assessed as transcriptional activation after 24 hrs by androgen-specific response element driven luciferase reporter gene assay relative to control. The class given is cell-based.
Data set [25] addresses T1, Androgen receptor. Description: […] at rat AR expressed in mouse skeletal muscle C2C12 cells assessed as transcriptional activation after 24 hrs by androgen-specific response element driven luciferase reporter gene assay. The data set is classed as functional, cell-based.

The structures appear in SMILES notation. In brackets after ≈: the same amount, converted by molar mass.

Regarding `Cc1c(N2C(=O)[C@@H]3[C@H](O)CCN3C2=O)ccc(C#N)c1Cl`, in [1], the concentration in solution (solubility) came to 19 µg/mL (≈ 62.1 µM).
Turning to `Cc1c(/N=C2\O[C@H](C(F)(F)F)[C@@H]3[C@@H](O)CCN23)ccc(C#N)c1Cl`, the EC50 on Androgen receptor [2] was found to be 19 nM. On Androgen receptor [3], this molecule displayed an inhibition constant (Ki) of 0.2 nM.
On to `CC[C@H]1[C@@H]2[C@@H](O)CCN2C(=O)N1c1ccc(C#N)c(Cl)c1C`, for which the EC50 on Androgen receptor [2] came out at 1.8 nM.
As for `Cc1c(/N=C2\OC[C@@H]3[C@@H](O)CCN23)ccc(C#N)c1Cl`, at Androgen receptor [2], the EC50 is 14 nM. On Androgen receptor [3], the Ki came to 0.3 nM.
Regarding `Cc1c(/N=C2\O[C@@H](C(F)(F)F)[C@@H]3[C@@H](O)CCN23)ccc(C#N)c1Cl`, the Activity is 103.9% with Rattus norvegicus [4]; 103.5% in the data set with Rattus norvegicus [5]; 109.3% in the data set with Rattus norvegicus [7]; 9.5% in the data set with Rattus norvegicus [9]; 2.6% in the data set with Rattus norvegicus [10]; 3.6% in the data set with Rattus norvegicus [12]. Besides, the Activity was 104.5% in the data set with Rattus norvegicus [14]; 59% with Rattus norvegicus [15]; 103% in the data set on Rattus norvegicus [16]; 21% in the data set on Rattus norvegicus [17]; 100.5% in the data set with Rattus norvegicus [20]; 25% in the data set with Rattus norvegicus [21]. Further, the Activity stood at 38.8% in the data set on Rattus norvegicus [22] and 72.9% with Rattus norvegicus [23]. Besides, in data set [6], the remaining at 24 h turned out to be 0.41%. Also, in data set [8], the exposure (AUC) worked out at 5.8 µM·h. In addition, the ED50 was 0.21 mg/kg with Rattus norvegicus [11], 0.42 mg/kg in the data set with Rattus norvegicus [13], 0.0143 mg/kg with Rattus norvegicus [18] and 0.0009 mg/kg in the data set with Rattus norvegicus [19]. The EC50 on Androgen receptor [2] is 0.2 nM. The molecule also displayed a Ki at Androgen receptor [3] of 0.3 nM.
On to `Cc1c(/N=C2\N(C(N)=O)C[C@@H]3[C@H](O)CCN23)ccc(C#N)c1Cl`, for which the concentration for a half-maximal effect (EC50) entry at Androgen receptor [24] is recorded as “Active”. The molecule further returned an inhibition constant (Ki) on Androgen receptor [3] of 19 nM.
`Cc1c(/N=C2\O[C@@H](C(F)(F)F)[C@@H]3[C@H](O)CCN23)ccc(C#N)c1Cl`: the half-maximal effective concentration (EC50) on Androgen receptor [2] was found to be 1.4 nM. In addition, the inhibition constant (Ki) on Androgen receptor [3] is 0.3 nM.
`Cc1c(N2C[C@@H]3[C@H](O)CCN3C2=O)ccc(C#N)c1Cl`: the EC50 at Androgen receptor [2] amounted to 6.4 nM. The inhibitory constant (Ki) at Androgen receptor [3] stood at 6 nM.
The corresponding values for `Cc1c(/N=C2\OC(C(C)C)[C@@H]3[C@H](O)CCN23)ccc(C#N)c1Cl` (single isomer, unassigned) are 3.7 nM and 0.7 nM.
With `Cc1c(/N=C2\N(C)C[C@@H]3[C@H](O)CCN23)ccc(C#N)c1Cl`, at Androgen receptor [2], the EC50 turned out to be 44 nM. The inhibition constant Ki on Androgen receptor [3] was 1.9 nM.
The corresponding values for `Cc1c(/N=C2\OC[C@@H]3[C@H](O)CCN23)ccc(C#N)c1Cl` are 4.8 nM and 0.8 nM.
In the case of `Cc1c(/N=C2\NC[C@@H]3[C@H](O)CCN23)ccc(C#N)c1Cl`, the inhibitory constant (Ki) at Androgen receptor [3] was determined as 10 nM. Besides, the 50% effective concentration (EC50) on Androgen receptor [25] turned out to be 1800 nM.
With `Cc1c(N2C(NC#N)N3CC[C@H](O)[C@H]3[C@@H]2C)ccc(C#N)c1Cl` (stereo partly specified), the EC50 on Androgen receptor [2] amounted to 1110 nM. At Androgen receptor [3], this molecule registered an inhibition constant (Ki) of 17 nM.
For `Cc1c(/N=C2\O[C@H](C(F)(F)F)[C@@H]3[C@H](O)CCN23)ccc(C#N)c1Cl`, in that order: 1.1 nM and 2.3 nM.
